{"source": "ChEMBL document CHEMBL3763157", "about": "“Synthesis and biological evaluation of novel orally available 1-phenyl-6-aminouracils containing dimethyldihydrobenzofuranol structure for the treatment of allergic skin diseases” (Bioorg Med Chem Lett, 2016)", "key": {"Mus musculus [1]": {"test_system": "Mus musculus", "experiment": "Antiinflammatory activity in ICR mouse assessed as inhibition of picryl chloride-induced contact hypersensitivity reaction administered topically on left ear after 24 hrs", "format": "functional", "method_in_brief": "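Mice sensitized with picryl chloride; test agent applied topically at 0.1 mg/ear in acetone. Percent inhibition is the drug-treated group's percent response relative to the control group, n = 5, reported as the mean of 5 animals.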"}, "Mus musculus [2]": {"test_system": "Mus musculus", "experiment": "Antipruritic activity in mouse assessed as inhibition of substance P-induced pruritus at 30 mg/kg administered 30 mins prior to substance P challenge measured over 60 mins", "format": "functional, organism-based", "method_in_brief": "(§1)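 Oral dose given 30 min before substance P challenge. Scratches counted over 60 min. Data are mean ± SEM, n = 7–8/group, analysed by Dunnett's test.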"}, "[3]": {"experiment": "Antioxidant activity assessed as suppression of H2O2/DETAPAC-Fe2+-mediated hydroxyl radical formation by measuring oxidation of dihydrorhodamine after 5 mins by fluorescence assay", "format": "physicochemical"}, "[4]": {"experiment": "Antioxidant activity assessed as suppression of H2O2/cobalt2+-mediated hydroxyl radical formation by luminol-based […] assay", "format": "physicochemical"}, "Mus musculus [5]": {"test_system": "Mus musculus", "experiment": "Antiinflammatory activity in mouse assessed as inhibition of picryl chloride-induced contact hypersensitivity reaction at 10 mg/kg, po administered 30 mins prior to picryl chloride challenge", "format": "functional, organism-based", "method_in_brief": "(§2)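 Mice sensitized with picryl chloride one week before the study. Oral dose given 30 min before picryl chloride challenge. Data are mean ± SEM, n = 5/group, analysed by Dunnett's test.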"}, "[6]": {"experiment": "AUC in mouse at 1 mg/kg, iv", "format": "ADME, organism-based", "conditions": "in vivo", "method_in_brief": "(§3)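 Mouse pharmacokinetic study with single dosing, intravenous at 1 mg/kg or oral at 10 mg/kg. Plasma drug concentrations were measured, and AUC was taken from the plasma concentration curve. The same study also gave CL and Vdss (iv), Cmax (po) and oral bioavailability.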"}, "[7]": {"experiment": "Solubility of the compound in phosphate buffer solution at pH 7.4", "format": "physicochemical", "method_in_brief": "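Solubility taken as the amount dissolved in phosphate buffer solution at pH 7.4, in […].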"}, "Mus musculus [8]": {"test_system": "Mus musculus", "experiment": "Antipruritic activity in mouse assessed as inhibition of substance P-induced pruritus at 10 mg/kg administered 30 mins prior to substance P challenge measured over 60 mins", "format": "functional, organism-based", "method_in_brief": "as §1"}, "[9]": {"experiment": "Clearance in mouse at 1 mg/kg, iv", "format": "ADME, organism-based", "conditions": "in vivo", "method_in_brief": "(§4)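 Mouse plasma PK after a single 1 mg/kg iv injection. Clearance (mL/min/kg) and steady-state volume of distribution (L/kg) derived from the plasma concentration profile.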"}, "Liver microsome [10]": {"test_system": "Liver microsome", "experiment": "Metabolic stability in rat liver microsomal fraction assessed per mg of protein", "format": "ADME", "conditions": "microsomes", "method_in_brief": "(§5)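 Metabolic stability measured in human or rat liver microsomal fraction. Reported as mL/min/mg protein.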"}, "[11]": {"experiment": "Volume of distribution at steady state in mouse at 1 mg/kg, iv", "format": "ADME, organism-based", "conditions": "in vivo, read-out: Vdss", "method_in_brief": "as §4"}, "[12]": {"experiment": "AUC in mouse at 10 mg/kg, po", "format": "ADME, organism-based", "conditions": "in vivo", "method_in_brief": "as §3"}, "[13]": {"experiment": "Apparent permeability in human Caco2 cells", "format": "ADME, cell-based", "conditions": "Caco-2", "method_in_brief": "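Caco-2 monolayer permeability reported as apparent permeability (Papp), in units of 10^-6 cm/s.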"}, "[14]": {"molecular_target": "Dual specificity mitogen-activated protein kinase kinase; MEK1/2 (Homo sapiens) (UniProt P36507+Q02750)", "sequence (P36507 whole entry, looked up)": "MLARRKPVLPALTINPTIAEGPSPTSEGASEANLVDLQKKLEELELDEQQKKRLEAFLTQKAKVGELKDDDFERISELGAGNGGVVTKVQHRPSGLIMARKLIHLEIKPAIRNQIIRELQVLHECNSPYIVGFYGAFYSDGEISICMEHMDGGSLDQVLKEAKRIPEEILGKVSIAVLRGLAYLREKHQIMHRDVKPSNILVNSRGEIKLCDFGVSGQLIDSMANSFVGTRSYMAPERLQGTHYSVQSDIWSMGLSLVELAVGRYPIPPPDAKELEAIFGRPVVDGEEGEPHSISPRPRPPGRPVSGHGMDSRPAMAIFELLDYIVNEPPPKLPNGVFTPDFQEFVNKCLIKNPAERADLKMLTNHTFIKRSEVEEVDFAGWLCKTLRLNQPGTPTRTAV", "sequence (Q02750 whole entry, looked up)": "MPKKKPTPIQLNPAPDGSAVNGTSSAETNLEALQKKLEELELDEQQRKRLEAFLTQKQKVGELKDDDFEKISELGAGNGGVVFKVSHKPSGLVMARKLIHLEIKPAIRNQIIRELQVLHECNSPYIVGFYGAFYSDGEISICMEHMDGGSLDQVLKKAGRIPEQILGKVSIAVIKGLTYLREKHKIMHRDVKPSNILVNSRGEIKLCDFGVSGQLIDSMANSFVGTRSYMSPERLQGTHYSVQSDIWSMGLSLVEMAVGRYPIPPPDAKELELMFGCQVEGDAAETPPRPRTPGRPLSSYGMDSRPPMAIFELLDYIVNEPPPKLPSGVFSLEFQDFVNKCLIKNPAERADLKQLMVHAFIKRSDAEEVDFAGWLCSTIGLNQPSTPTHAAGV", "experiment": "Inhibition of MEK1/2 (unknown origin)", "format": "protein assay"}, "[15]": {"experiment": "Oral bioavailability in mouse at 10 mg/kg", "format": "ADME, organism-based", "conditions": "in vivo", "method_in_brief": "(§6)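 Mouse plasma PK after 10 mg/kg oral dosing. Cmax in ng/mL. Bioavailability derived from oral AUC compared with AUC after a 1 mg/kg iv dose.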"}, "Mus musculus [16]": {"test_system": "Mus musculus", "experiment": "Antiinflammatory activity in po dosed mouse assessed as inhibition of picryl chloride-induced contact hypersensitivity reaction administered 30 mins prior to picryl chloride challenge", "format": "functional, organism-based", "method_in_brief": "as §2"}, "[17]": {"experiment": "Cmax in mouse at 10 mg/kg, po", "format": "ADME, organism-based", "parameters": "dose 10 mg/kg, route oral", "conditions": "in vivo", "method_in_brief": "as §6"}, "Liver microsome [18]": {"test_system": "Liver microsome", "experiment": "Metabolic stability in human liver microsomal fraction assessed per mg of protein", "format": "ADME", "conditions": "microsomes", "method_in_brief": "as §5"}}, "note": "Active and inactive are the calls of the source. No cut-off for these calls is given here.", "data": [{"smiles": "C=CC[C@@H]1/C=C(\\C)C[C@H](C)C[C@H](OC)[C@H]2O[C@@](O)(C(=O)C(=O)N3CCCC[C@H]3C(=O)O[C@H](/C(C)=C/[C@@H]3CC[C@@H](O)[C@H](OC)C3)[C@H](C)[C@@H](O)CC1=O)[C@H](C)C[C@@H]2OC", "note": "[TACROLIMUS ANHYDROUS]", "values": [{"measurement": "inhibition (INH)", "setting": "Mus musculus [1]", "value": 53, "unit": "%"}]}, {"smiles": "Cc1c(O)c(C)c(C(=O)Nc2c(N)n(-c3cccc(C(=O)O)c3)c(=O)n(C)c2=O)c2c1CC(C)(C)O2", "values": [{"measurement": "inhibition (INH)", "setting": "Mus musculus [1]", "value": 9, "unit": "%"}]}, {"smiles": "O=c1[nH]c2ccccc2n1CCCN1CCN(C(c2ccccc2)c2ccccc2)CC1", "values": [{"measurement": "inhibition", "setting": "Mus musculus [2]", "value": "Active"}]}, {"smiles": "Cc1c(C)c2c(c(C)c1O)CCC(C)(C(=O)O)O2", "note": "(stereo unspecified) [TROLOX]", "values": [{"measurement": "IC50", "setting": "[3]", "value": 24, "unit": "µM"}, {"measurement": "IC50", "setting": "[4]", "value": 9.7, "unit": "µM"}]}, {"smiles": "Cc1ccc(-n2c(N)c(NC(=O)c3c(C)c(O)c(C)c4c3OC(C)(C)C4)c(=O)n(C)c2=O)cc1C", "values": [{"measurement": "inhibition (INH)", "setting": "Mus musculus [1]", "value": 45, "unit": "%"}]}, {"smiles": "CCc1cccc(-n2c(N)c(NC(=O)c3c(C)c(O)c(C)c4c3OC(C)(C)C4)c(=O)n(C)c2=O)c1", "values": [{"measurement": "inhibition (INH)", "setting": "Mus musculus [1]", "value": 14, "unit": "%"}]}, {"smiles": "C[C@]12C=CC(=O)C=C1CC[C@@H]1[C@@H]2[C@@H](O)C[C@@]2(C)[C@H]1CC[C@]2(O)C(=O)CO", "values": [{"measurement": "inhibition", "setting": "Mus musculus [5]", "value": "Active"}]}, {"smiles": "Cc1cc(C)cc(-n2c(N)c(NC(=O)c3c(C)c(O)c(C)c4c3OC(C)(C)C4)c(=O)n(C)c2=O)c1", "values": [{"measurement": "inhibition (INH)", "setting": "Mus musculus [1]", "value": 15, "unit": "%"}]}, {"smiles": "O=C1O[C@H]([C@@H](O)CO)C(O)=C1O", "note": "[ASCORBIC ACID]", "values": [{"measurement": "IC50", "setting": "[3]", "value": 54, "unit": "µM"}, {"measurement": "IC50", "setting": "[4]", "value": 82, "unit": "µM"}]}, {"smiles": "Cc1cccc(-n2c(N)c(NC(=O)c3c(C)c(O)c(C)c4c3OC(C)(C)C4)c(=O)n(C)c2=O)c1", "values": [{"measurement": "AUC", "setting": "[6]", "value": 927, "unit": "ng·h/mL"}, {"measurement": "solubility", "setting": "[7]", "value": 21, "unit": "µg/mL"}, {"measurement": "inhibition", "setting": "Mus musculus [8]", "value": "Active"}, {"measurement": "IC50", "setting": "[4]", "value": 8.6, "unit": "µM"}, {"measurement": "clearance", "setting": "[9]", "value": 18, "unit": "mL/min/kg"}, {"measurement": "Stability", "setting": "Liver microsome [10]", "value": "< 10", "unit": "µL/min/mg"}, {"measurement": "Vd", "setting": "[11]", "value": 1, "unit": "L/kg"}, {"measurement": "AUC", "setting": "[12]", "value": 1100, "unit": "ng·h/mL"}, {"measurement": "inhibition (INH)", "setting": "Mus musculus [1]", "value": 52, "unit": "%"}, {"measurement": "Papp", "setting": "[13]", "value": 14, "unit": "×10⁻⁶ cm/s"}, {"measurement": "inhibition", "setting": "[14]", "value": "Active"}, {"measurement": "bioavailability", "setting": "[15]", "value": 12, "unit": "%"}, {"measurement": "inhibition", "setting": "Mus musculus [16]", "value": "Dose-dependent effect"}, {"measurement": "Cmax", "setting": "[17]", "value": 511, "unit": "ng/mL"}, {"measurement": "Stability", "setting": "Liver microsome [18]", "value": 19, "unit": "µL/min/mg"}]}, {"smiles": "Cc1c(C)c2c(c(C)c1O)CC[C@@](C)(C(=O)Nc1c(N)n(-c3ccccc3)c(=O)n(C)c1=O)O2", "values": [{"measurement": "IC50", "setting": "[3]", "value": 44, "unit": "µM"}, {"measurement": "IC50", "setting": "[4]", "value": 12.1, "unit": "µM"}]}, {"smiles": "CCOc1cccc(-n2c(N)c(NC(=O)c3c(C)c(O)c(C)c4c3OC(C)(C)C4)c(=O)n(C)c2=O)c1", "values": [{"measurement": "inhibition (INH)", "setting": "Mus musculus [1]", "value": 16, "unit": "%"}]}, {"smiles": "Cc1c(O)c(C)c(C(=O)Nc2c(N)n(-c3cccc(F)c3)c(=O)n(C)c2=O)c2c1CC(C)(C)O2", "values": [{"measurement": "inhibition (INH)", "setting": "Mus musculus [1]", "value": 10, "unit": "%"}]}, {"smiles": "Cc1ccc(-n2c(N)c(NC(=O)c3c(C)c(O)c(C)c4c3OC(C)(C)C4)c(=O)n(C)c2=O)cc1", "values": [{"measurement": "inhibition (INH)", "setting": "Mus musculus [1]", "value": 30, "unit": "%"}]}]}
